# Screening results deposited in PubChem by Broad Institute.
# HIV Env fusion = inhibitors of HIV-1 Env-driven cell-cell fusion, primary screen, HeLa-JRFL effector, CEM21 target cells, luciferase; 1.1% of 360,000 active; AID 651610, 2012; inhibition, % at 12.3 µM;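 active = mean replicate inhibition score of at least 50 and every replicate individually at or above 50; inconclusive = only one of the two criteria met; inactive = mean below 50 and not all replicates reaching 50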
# E-sel inducer = E-selectin induction in HUVECs, primary screen, imaging, HUVEC, immunofluorescence imaging, single point. P16581. normalized: neutral wells 0, TNF-alpha wells 100. activation, % at 7.58 µM. 0.37% of 260,000 active. AID 686992, 2013;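 active = mean E-selectin-positive cell signal at least 10% of the positive control, reached in at least 60% of replicates, without over 20% cell loss; inconclusive = no rule given, readout overlaps actives, possibly toxicity-flagged; inactive = the rest, including those meeting only one limit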
#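 Read-out: % PE-positive cells | Test system: HUVEC | Doses: One compound dose added by pin transfer | Buffer or medium: EGM-2 over gelatin coat | Signal: Immunofluorescence imaging | Benchmarks: TNF-alpha, DMSO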
# CFTR F508del cor = F508del CFTR correction, initial screen, CFBE line, single point; CFBE cells, YFP halide quenching; stimulated with forskolin plus potentiator P3; % fluorescence drop versus neutral controls; activity (quench increase), % at 7.58 µM; 0.36% of 350,000 active;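 active = mean added fluorescence quench of at least 8% versus neutral control, with both replicates also reaching 8%; inconclusive = only one of the mean or replicate conditions met; inactive = mean below 8% and not both replicates reaching 8%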;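 note: cells transiently co-express mutant CFTR-F508del with the halide-sensitive YFP; corrector assay measuring rescue of mutant channel to the surface after 24 h compound exposure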
# S100A4 inh HTS = inhibitors of S100A4-myosin IIA peptide binding, primary screen, biochemical, fluorescence polarization, TAMRA-MyoIIA peptide. inhibition, % at 10.7 µM. 0.14% of 360,000 active. AID 652163, 2013;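 active = mean inhibition of at least 70% across replicates, with every replicate also reaching that level; inconclusive = mean inhibition reaches 70% but some replicates fall short; inactive = mean inhibition below 70%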
# Target sequence (P26447 whole entry, looked up): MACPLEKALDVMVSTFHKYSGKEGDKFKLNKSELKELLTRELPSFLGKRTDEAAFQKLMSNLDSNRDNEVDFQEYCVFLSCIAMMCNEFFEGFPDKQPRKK
#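 Test system: S100A4 monomer protein; Medium: HEPES pH 7.2 with CaCl2, KCl, NaCl, DTT, Triton; Probe or stimulus: TAMRA-labelled myosin IIA heavy-chain peptide probe, 5 nM; Doses: one dose per compound; Times: polarization read 5 min after assay mix addition, stable 5–60 min; Benchmarks: neutral control DMSO, positive control TFP.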
# FGF22 binding = binders of human FGF22 protein, primary screen, FGF22 synaptogenesis inhibitor project, biophysical, thermal shift, single point; Fibroblast growth factor 22 (Homo sapiens), Q9HCT0; recombinant FGF22 thermal shift, SYPRO orange fluorescence; percent of sucrose octasulfate shift, DMSO zero; activity (Tm shift, normalised), % at 9.99 µM; 1.5% of 340,000 active;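 active = mean Tm shift, scaled 0 neutral to 100 positive control, at about 1.3% or above, every replicate too, limit read from the data; inconclusive = no clear call, values can overlap the other calls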
# Target sequence (Q9HCT0 whole entry, looked up): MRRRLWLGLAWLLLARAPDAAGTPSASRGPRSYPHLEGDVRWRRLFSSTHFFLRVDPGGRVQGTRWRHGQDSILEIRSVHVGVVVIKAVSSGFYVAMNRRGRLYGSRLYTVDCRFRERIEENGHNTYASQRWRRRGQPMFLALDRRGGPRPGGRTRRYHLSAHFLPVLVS
# Hits are given with their value; 0 = inactive; ? = inconclusive; - = no result given; [ ] = remark or other dose. Sampled rows, rich in hits. Any-hit rate of the full collection: about 2.7%.
SMILES,HIV Env fusion,E-sel inducer,CFTR F508del cor,S100A4 inh HTS,FGF22 binding
O=C(C[C@@H]1CC[C@@H]2[C@H](COC[C@@H](O)CN2CC2CCOCC2)O1)NCC1CC1,0,0,0,0,0
Cc1cc2oc(C(=O)NCCc3ccc(S(N)(=O)=O)cc3)cc(=O)c2cc1C,0,-,0,0,0
N#C[C@@H]1[C@H](c2ccc(-c3cccc(F)c3)cc2)[C@H](CO)N1C(=O)c1cccnc1,66[16.7 µM],0,0,0,0
CC(OC(=O)c1ccncc1)C(=O)Nc1cccc([N+](=O)[O-])c1 (configuration not stated),0,0,0,0,43
COc1cc(CC(=O)Nc2ccccc2N2CCOCC2)cc(OC)c1OC,0,0,0,0,42.9
CC(C)COC(=O)OCN1C(=O)CN(CCN2CC(=O)N(COC(=O)OCC(C)C)C(=O)C2)CC1=O,0,0,0,0,0
CN(/N=C/c1cc(Cl)cc(Cl)c1O)C(=S)NC(C)(C)C,0,71,0,0,0
O=C(C1CCOCC1)N1C[C@H]2[C@@H](c3ccccc31)[C@@H](CO)N2C(=O)c1ccccc1,-,0,0,0,0
O=C(N/N=C/c1oc(O)c2ccccc12)c1ccccc1,0,-,0,0,44
CC(=O)N(C)C[C@H]1Oc2cc(C#Cc3ccncc3)ccc2S(=O)(=O)N([C@@H](C)CO)C[C@@H]1C,0,0,0,0,0
Cc1ccc(S(=O)(=O)N(C)C[C@@H]2Oc3ccc(NC(=O)Nc4ccc(C(F)(F)F)cc4)cc3CC(=O)N([C@H](C)CO)C[C@@H]2C)cc1,76[16.7 µM],0,0,0,0
Nc1nc(=O)n(C2OC(CO)C(O)C2O)cc1F (configuration not stated),62,0,0,0,0
CN1CCCN(C(=O)/C=C/c2ccc(Cl)cc2Cl)CC1,0,-,0,0,44
CN(C(=O)COC(=O)/C=C/c1cn(-c2ccccc2)nc1-c1ccc2c(c1)OCCO2)C1CCS(=O)(=O)C1 (configuration not stated),0,0,0,0,43.3
COc1ccc(OC)c(Nc2nc(-c3sc(NC(=O)CC(C)C)nc3C)cs2)c1,0,0,0,0,0
O=C(C[C@H]1CC[C@H](NC(=O)C2CC2)[C@@H](CO)O1)NC1CCC1,0,0,0,0,0
COC(=O)[C@]1(Cc2ccccc2)N=C(c2ccc(OCCCO)cc2)O[C@@H]1c1ccccc1,0,-,0,0,0
CN(C[C@H](Cc1ccccc1)N(C[C@@H](CC1CCCCC1)N(CCc1ccccc1)N=O)N=O)N=O,55.5,0,0,0,0
COc1cccc(CN(C)CC(=O)Nc2ccccc2N2CCOCC2)c1OC,0,0,0,0,0
COc1ccccc1-c1cnc2c(c1)C(=O)N([C@@H](C)CO)C[C@H](C)[C@@H](CN(C)Cc1cccc(F)c1)O2,0,0,0,0,0
Nc1nc(F)nc2c1ncn2[C@@H]1O[C@H](CO)[C@@H](O)[C@@H]1O,62,0,0,0,0
CCC(=O)N1[C@H](C(=O)NC2CCC2)[C@@H](CO)[C@@H]2Cn3c(ccc(C4=CCCCC4)c3=O)[C@@H]21,-,0,0,0,0
COc1ccc(S(=O)(=O)N2CCCC(C(=O)NCCN3CCOCC3)C2)cc1C (configuration not stated),0,0,0,0,43.4
Cc1cccc(Nc2nc(N)nc(CN3CCN(c4ccccc4F)CC3)n2)c1,0,-,-,-,-
Cc1cc(C(=O)N/N=C2\CC(=O)CC(C)(C)C2)c2ccccc2n1,0,-,0,0,43
SMILES,HIV Env fusion,E-sel inducer,CFTR F508del cor,S100A4 inh HTS,FGF22 binding
C=CCn1c(SCC(=O)N2CCN(c3ccccc3)CC2)nnc1-c1ccco1,0,-,-,0,-
C[C@H](CO)N1C[C@H](C)[C@@H](CN(C)S(=O)(=O)c2cccs2)OCCCC[C@H](C)Oc2ccc(NC(=O)c3ccncc3)cc2C1=O,0,-,0,0,0
CCCN(C)C[C@H]1Oc2cc(-c3cncnc3)ccc2S(=O)(=O)N([C@H](C)CO)C[C@H]1C,0,0,0,0,0
Cc1nn(C)c(Cl)c1NC(=O)OCc1ccc(Cl)cc1Cl,73,-,-,-,-
CC(=O)c1cccc(NC(=O)C(=O)Nc2cccc3ccccc23)c1,0,-,0,0,43
Cc1ccc(S(=O)(=O)Nc2ccc3c(c2)C(=O)N([C@H](C)CO)C[C@@H](C)[C@H](CN(C)C(=O)Nc2cccc4ccccc24)O3)cc1,0,0,0,-,-
Cc1cccc(NC(=O)Nc2ccc3c(c2)C(=O)N(C)[C@H]2CC[C@H](CC(=O)O)O[C@H]2CO3)c1,0,0,0,0,0
Cc1c(Nc2ccc(C=O)cc2)c(=O)n(-c2ccccc2)n1C,0,-,0,0,43
O=C(C[C@H]1C=C[C@@H](NC(=O)Nc2ccccc2F)[C@@H](CO)O1)NCc1ccc(-c2ccccc2)cc1,84[16.7 µM],0,0,0,0
OC(CSc1ccncc1)CC(O)c1ccccc1 (configuration not stated),0,-,0,0,0
CC1(C)CC(=O)C2=C(C1)Nc1ccccc1NC2c1ccccc1F (configuration not stated),0,0,0,0,0
O=S(=O)(c1ccc(NC(=S)N2CCN(c3ccccc3F)CC2)cc1)N1CCOCC1,59,0,0,0,0
COc1cc(CCC(=O)OCC(=O)Nc2ccccc2C#N)cc(OC)c1OC,0,458.4,0,0,0
Cc1ccc(NC(=O)CN(C)C(=O)COc2ccc(C(=O)c3ccc(F)cc3)cc2)cc1,0,-,0,0,44
COc1ccc(S(=O)(=O)Nc2ccc3c(c2)CC(=O)N([C@H](C)CO)C[C@H](C)[C@H](CN(C)S(=O)(=O)c2ccc(OC)cc2)O3)cc1,56[16.7 µM],0,0,0,0
C[C@H]1CN([C@@H](C)CO)C(=O)c2cc(C#Cc3ccccc3F)cnc2O[C@H]1CN(C)C(=O)Cc1cccnc1,0,0,0,0,0
O=C(CN1CCN(Cc2ccccc2)CC1)N1N=CCC1c1ccccc1 (configuration not stated),0,-,0,0,0
C[n+]1cc2c3c(ccc2c2ccc4cc5c(cc4c21)OCO5)OCO3,110,0,0,0,0
CCc1cccc(CC)c1NC(=S)NC(C)c1ccccc1 (configuration not stated),0,-,0,0,44
C[C@H]1C[C@H]2[C@@H]3CCC4=CC(=O)C=C[C@]4(C)[C@@]3(Cl)[C@@H](O)C[C@]2(C)[C@@]1(O)C(=O)CO,0,0,0,0,0
CCCNC(=O)N[C@H]1C=C[C@@H](CC(=O)N2CCN(C)CC2)O[C@@H]1CO,0,0,0,125,0
O=[N+]([O-])c1cccc(S(=O)(=O)Nc2cccc(-c3ccc(N4CCOCC4)nn3)c2)c1,-,0,0,0,0
